# Laboratory results: ChEMBL document CHEMBL1126916, “Cyclic GMP phosphodiesterase inhibitors. 1. The discovery of a novel potent inhibitor, 4-((3,4-(methylenedioxy)benzyl)amino)-6,7,8-trimethoxyquinazoline” (J Med Chem, 1993)
# Assays:
# Phosphodiesterase 4A [1] = target: T1, Phosphodiesterase 4A (Sus scrofa, UniProt O77823); assay: Inhibition of cAMP specific phosphodiesterase from porcine coronary arteries; settings: in the assay text read “porcine aorta” for “porcine coronary arteries”
# T1 sequence (O77823 whole entry): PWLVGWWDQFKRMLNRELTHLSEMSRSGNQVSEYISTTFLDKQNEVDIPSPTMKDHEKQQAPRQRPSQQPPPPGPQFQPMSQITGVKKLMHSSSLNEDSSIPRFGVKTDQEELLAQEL
# How it was run: (§1)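 Isozymes were separated from porcine aorta: type II (cGMP-stimulated), type III, and type IV (cAMP-specific). Each used [3H]cAMP at 1 μM as substrate. Compounds were tested in DMSO diluted in assay buffer over 10^-8 to 10^-4 M, with final DMSO below 0.4% (v/v). IC50 came from log concentration–inhibition curves (at least three points), as means ± SEM from at least three experiments.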
# Phosphodiesterase 3A = target: T2, Phosphodiesterase 3A (Sus scrofa, UniProt Q9XSW7); assay: Inhibition of cGMP-inhibited phosphodiesterase from porcine coronary arteries; how it was run: as §1
# T2 sequence (Q9XSW7 whole entry): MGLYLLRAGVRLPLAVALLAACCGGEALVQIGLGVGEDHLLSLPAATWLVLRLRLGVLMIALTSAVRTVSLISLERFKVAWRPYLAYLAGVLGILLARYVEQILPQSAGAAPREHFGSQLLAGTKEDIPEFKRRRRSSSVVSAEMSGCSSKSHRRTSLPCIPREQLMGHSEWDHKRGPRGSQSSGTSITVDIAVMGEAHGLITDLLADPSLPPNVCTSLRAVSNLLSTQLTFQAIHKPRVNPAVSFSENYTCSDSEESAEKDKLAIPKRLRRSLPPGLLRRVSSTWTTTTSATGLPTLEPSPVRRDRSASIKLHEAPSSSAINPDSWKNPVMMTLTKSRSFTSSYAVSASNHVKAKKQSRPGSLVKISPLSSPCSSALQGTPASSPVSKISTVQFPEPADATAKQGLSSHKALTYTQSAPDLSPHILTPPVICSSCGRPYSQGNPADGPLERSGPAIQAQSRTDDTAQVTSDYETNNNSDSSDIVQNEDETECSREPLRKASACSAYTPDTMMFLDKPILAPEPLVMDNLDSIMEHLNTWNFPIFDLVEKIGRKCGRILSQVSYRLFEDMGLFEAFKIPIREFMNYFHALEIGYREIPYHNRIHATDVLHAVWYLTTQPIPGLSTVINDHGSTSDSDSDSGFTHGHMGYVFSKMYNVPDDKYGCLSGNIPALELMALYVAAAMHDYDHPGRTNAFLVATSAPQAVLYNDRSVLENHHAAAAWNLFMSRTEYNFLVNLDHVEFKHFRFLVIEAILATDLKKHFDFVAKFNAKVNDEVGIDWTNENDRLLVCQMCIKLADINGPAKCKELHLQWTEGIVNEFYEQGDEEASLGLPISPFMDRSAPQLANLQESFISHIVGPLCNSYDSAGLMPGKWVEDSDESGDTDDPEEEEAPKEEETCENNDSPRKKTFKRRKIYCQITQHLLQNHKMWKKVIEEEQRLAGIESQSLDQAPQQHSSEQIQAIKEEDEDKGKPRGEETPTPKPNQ
# Sus scrofa = organism: Sus scrofa; assay: Relaxant effect on PGF2-alpha precontracted pig coronary arteries; type: functional
# How it was run: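 Porcine coronary arterial strips were equilibrated at 1 g resting tension. Intact endothelium was confirmed by 7 × 10^-9 M bradykinin relaxing strips precontracted with 50 mM KCl (final concentrations). Strips were then contracted with PGF2α, final 10^-6 M, and cumulative concentration–relaxation curves were built after a plateau. Relaxation was expressed as % of the PGF2α contraction. EC50 came from the log curve, mean ± SEM, n experiments.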
# Phosphodiesterase 4A [2] = target: T1, Phosphodiesterase 4A; assay: Inhibition of cAMP specific phosphodiesterase from porcine aorta
# How it was run: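 PDE isozymes (types I–V) separated from porcine aorta. Substrate was [3H]cGMP for types I and V and [3H]cAMP for types II, III and IV, each at 1 μM. Test agents were dissolved in DMSO and diluted in assay buffer over 10^-8 to 10^-4 M, with final DMSO below 0.4% (v/v). IC50 was taken from the log concentration–inhibition curve (at least three points), mean ± SEM of at least three experiments.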
# Phosphodiesterase 4A [3] = target: T1, Phosphodiesterase 4A; assay: Inhibition of cAMP specific phosphodiesterase from porcine aorta
# [4] = in the assay text read “porcine aorta” for “porcine coronary arteries”
Structure (SMILES),IC50 (Phosphodiesterase 4A [1]),IC50 (Phosphodiesterase 3A; [4]),EC50 (Sus scrofa),IC50 (Phosphodiesterase 4A [3]),other results
OCCN(CCO)c1nc(N2CCCCC2)c2nc(N(CCO)CCO)nc(N3CCCCC3)c2n1 [DIPYRIDAMOLE],6.4 µM,> 100 µM,,,
COc1cc2c(NCc3ccc4c(c3)OCO4)ncnc2c(OC)c1OC,> 100 µM,,1.96 µM,,
CCCOc1ccccc1-c1nc2nn[nH]c2c(=O)[nH]1 [ZAPRINAST],,> 100 µM,4.75 µM,,IC50 (Phosphodiesterase 4A [2]): 79.6 µM
Clc1cccc(Nc2nnc(-c3ccccc3)c3ccccc23)c1,,,,37.2 µM,
COc1ccc(Cc2nccc3cc(OC)c(OC)cc23)cc1OC [PAPAVERINE],,,,1.7 µM,IC50 (Phosphodiesterase 3A): 0.62 µM
